Reference: ChEMBL document CHEMBL2086294, “Kinetics and docking studies of two potential new inhibitors of the nucleoside hydrolase from Leishmania donovani” (Eur J Med Chem, 2012)
Activity calls are given as the source filed them. The rule behind the calls is not given here.

Experiments:
Leishmania donovani [1] = assay: Activity of Leishmania donovani recombinant nucleoside hydrolase expressed in Escherichia coli DH5alpha coexpressing MBP
Method in brief: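 LdNH fused to MBP, expressed from pMAL-c2-NH36 in E. coli DH5α (IPTG 0.3 mM, 2 h) and amylose-purified. Inosine hydrolysis coupled to excess xanthine oxidase (60 milliunits/mL) converting hypoxanthine to uric acid, read at 293 nm. 13 nM enzyme, inosine 0.3–3.0 KM, 20 mM phosphate pH 8.0, room temperature, triplicate. KM and Vmax from nonlinear Michaelis–Menten fit of initial velocities.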

[2] = Inhibition of Leishmania donovani recombinant nucleoside hydrolase expressed in Escherichia coli DH5alpha coexpressing MBP using inosine as substrate by xanthine oxidase-coupled assay
Method in brief: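 MBP-fused enzyme (13 nM) with 0.3 mM inosine and xanthine oxidase (60 milliunits/mL) in 20 mM phosphate pH 8.0. Uric acid formation read at 293 nm, with at least six inhibitor concentrations. IC50 from nonlinear dose-response fit of % inhibition. Ki from five or six inhibitor concentrations at a substrate level near KM, converted with the Cheng–Prusoff equation.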

[3] = biological target: Xanthine dehydrogenase/oxidase (Homo sapiens, UniProt P47989); assay: Inhibition of xanthine oxidase using hypoxanthine as substrate by UV-Vis spectrophotometry
Chain of Xanthine dehydrogenase/oxidase (P47989 whole entry): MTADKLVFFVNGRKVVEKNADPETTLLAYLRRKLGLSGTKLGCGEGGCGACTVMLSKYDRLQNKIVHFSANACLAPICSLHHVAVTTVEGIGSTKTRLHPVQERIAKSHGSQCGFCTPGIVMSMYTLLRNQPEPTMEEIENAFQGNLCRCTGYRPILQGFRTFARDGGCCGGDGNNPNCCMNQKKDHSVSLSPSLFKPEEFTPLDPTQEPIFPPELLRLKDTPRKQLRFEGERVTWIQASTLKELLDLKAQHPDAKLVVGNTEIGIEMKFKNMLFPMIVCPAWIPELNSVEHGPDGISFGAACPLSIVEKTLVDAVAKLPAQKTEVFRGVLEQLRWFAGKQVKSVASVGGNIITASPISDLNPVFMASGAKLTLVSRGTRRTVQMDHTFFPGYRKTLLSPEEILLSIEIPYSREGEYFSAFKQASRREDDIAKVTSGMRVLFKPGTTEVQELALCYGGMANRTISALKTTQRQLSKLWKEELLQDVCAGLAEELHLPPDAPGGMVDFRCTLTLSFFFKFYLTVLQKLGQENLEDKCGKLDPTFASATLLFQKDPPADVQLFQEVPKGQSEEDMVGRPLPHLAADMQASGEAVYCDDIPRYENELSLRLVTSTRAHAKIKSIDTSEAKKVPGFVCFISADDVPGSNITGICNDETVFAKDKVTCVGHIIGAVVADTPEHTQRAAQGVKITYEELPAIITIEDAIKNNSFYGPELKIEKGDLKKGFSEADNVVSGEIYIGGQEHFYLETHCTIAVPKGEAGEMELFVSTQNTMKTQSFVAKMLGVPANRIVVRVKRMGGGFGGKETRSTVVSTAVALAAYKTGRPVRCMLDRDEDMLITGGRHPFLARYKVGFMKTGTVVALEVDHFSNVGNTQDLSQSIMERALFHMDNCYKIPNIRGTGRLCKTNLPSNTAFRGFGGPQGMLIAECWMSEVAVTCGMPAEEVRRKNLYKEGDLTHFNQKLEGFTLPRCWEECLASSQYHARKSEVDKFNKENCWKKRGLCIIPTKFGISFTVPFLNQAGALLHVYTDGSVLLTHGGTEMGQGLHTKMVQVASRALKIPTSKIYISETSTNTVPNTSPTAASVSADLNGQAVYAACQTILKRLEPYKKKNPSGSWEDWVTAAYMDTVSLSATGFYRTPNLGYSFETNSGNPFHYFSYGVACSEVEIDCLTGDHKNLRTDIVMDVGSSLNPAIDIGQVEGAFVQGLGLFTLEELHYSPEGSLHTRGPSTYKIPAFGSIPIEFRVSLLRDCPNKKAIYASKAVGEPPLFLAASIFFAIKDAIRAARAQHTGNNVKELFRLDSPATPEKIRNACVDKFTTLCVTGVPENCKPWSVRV
Method in brief: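 Control with xanthine oxidase and hypoxanthine: uric acid formation followed spectrophotometrically, with and without test compound.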

Leishmania donovani [4] = assay: Competitive inhibition of Leishmania donovani recombinant nucleoside hydrolase expressed in Escherichia coli DH5alpha coexpressing MBP using inosine as substrate by Lineweaver-Burk plot analysis
Leishmania donovani [5] = assay: Ratio of inosine Km to compound Ki for Leishmania donovani recombinant nucleoside hydrolase

Compound	Km (Leishmania donovani [1])	IC50 [2]	Ki [2]	inhibition (INH) [3]	inhibition (Leishmania donovani [4])	Ratio (Leishmania donovani [5])
O=c1[nH]cnc2c1ncn2[C@@H]1O[C@H](CO)[C@@H](O)[C@H]1O	434 µM					
O=C(O)c1cn([C@@H]2O[C@H](CO)[C@@H](O)[C@H]2O)c2ccc(F)cc2c1=O		28.9 µM	17 µM	Not Active	Active	26
O=C(O)c1cn([C@@H]2O[C@H](CO)[C@@H](O)[C@H]2O)c2ccc(Cl)cc2c1=O		2.66 µM	1.6 µM	Not Active	Active	270
